Measurements as given in ChEMBL document CHEMBL4028848, “Discovery of N-{4-[5-(4-Fluorophenyl)-3-methyl-2-methylsulfanyl-3H-imidazol-4-yl]-pyridin-2-yl}-acetamide (CBS-3595), a Dual p38α MAPK/PDE-4 Inhibitor with Activity against TNFα-Related Diseases” (J Med Chem, 2017).
Active and inactive are the calls of the source. The rule behind the calls is not given here.

Columns and labels:
[1] = molecular target: Receptor-interacting serine/threonine-protein kinase 2 (Homo sapiens) (UniProt O43353); experiment: Inhibition of RIPK2 (unknown origin) at 10 uM relative to control
[2] = Drug metabolism in cynomolgus monkey liver microsomes assessed as N-(4-(4-(4-fluorophenyl)-1-methyl-2-(methylsulfinyl)-1H-imidazol-5-yl)pyridin-2-yl)acetamide formation at 10 to 100 uM; format: ADME, Macaca fascicularis, microsome
Method in brief: (§1)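 Test compound incubated at 10, 30 and 100 μM with liver microsomes from rat, Cynomolgus monkey or human, and metabolites monitored.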

Rattus norvegicus [3] = experiment: Toxicity in Sprague-Dawley rat assessed as increase in piloerection at 150 mg/kg, po administered via gavage for daily 28 days followed by 2 weeks off without dosing; format: organism-based; settings: in vivo
Rattus norvegicus [4] = experiment: Toxicity in Sprague-Dawley rat assessed as hypoactivity at 2000 mg/kg, po administered via gavage measured on day 1 and 2; format: organism-based; settings: in vivo
Cynomolgus monkey = experiment: Toxicity in cynomolgus monkey assessed as decrease in QT at 6 to 20 mg/kg, po; format: organism-based, Macaca fascicularis; settings: in vivo
[5] = Half life in Beagle dog at 40 mg/kg, po by LC-MS/MS analysis; format: ADME, organism-based, Canis lupus familiaris; settings: in vivo
Method in brief: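 Oral single-dose PK; plasma concentrations of parent and metabolite measured. Dogs: blood sampled 0.25 to 24 h after dosing. Humans: healthy subjects, placebo-controlled single-blind randomized consecutive dosing, plasma sampled predose and 0.25–36 h post dose. 10 mg also given fasting and fed in crossover. Parameters derived from individual concentration–time profiles.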

Rattus norvegicus [6] = experiment: Toxicity in rat assessed as effect on central nervous system at 30 to 300 mg/kg, po administered as single dose; format: organism-based; settings: in vivo
[7] = AUC (0 to t) in male Sprague-Dawley rat at 30 mg/kg, po by LC-MS/MS analysis; format: ADME, organism-based; settings: in vivo
Method in brief: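 Rats of each sex received a single oral dose of 30 mg/kg. Plasma concentration–time profiles of parent were determined separately for females and males.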

[8] = molecular target: Dual specificity mitogen-activated protein kinase kinase 6 (Homo sapiens) (UniProt P52564); experiment: Inhibition of MKK6 (unknown origin) assessed as decrease in p38alpha MAPK phosphorylation at 10 uM relative to control
Homo sapiens [9] = organism: Homo sapiens; experiment: Inhibition of p70S6K (unknown origin) at 10 uM relative to control
Rattus norvegicus [10] = experiment: Toxicity in Sprague-Dawley rat assessed as piloerection at 2000 mg/kg, po administered via gavage measured on day 1 and 2; format: organism-based; settings: in vivo
Rattus norvegicus [11] = experiment: Toxicity in Sprague-Dawley rat assessed as dyspnea at 2000 mg/kg, po administered via gavage measured on day 1 and 2; format: organism-based; settings: in vivo
Rattus norvegicus [12] = experiment: In vivo inhibition of P38 MAPKalpha in Lewis rat assessed as decrease in LPS-stimulated TNFalpha level in serum at 10 mg/kg, po pretreated for 5 hrs followed by LPS addition measured after 1.5 hrs post dose; format: functional, organism-based
Method in brief: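 Lewis rats, n = 8/group: females dosed orally at 10 mg/kg at −1, −3 or −5 h relative to LPS challenge, plus one male group dosed at −1 h. Male and female vehicle controls were given at −1 h. Serum TNFα was measured after LPS and compared with vehicle.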

Rattus norvegicus [13] = experiment: Toxicity in Sprague-Dawley rat assessed as mortality at 2000 mg/kg, po administered via gavage after 14 days; format: organism-based; settings: in vivo, 336 h
[14] = molecular target: Tyrosine-protein kinase Lyn (Homo sapiens) (UniProt P07948); experiment: Inhibition of Lyn (unknown origin) at 10 uM relative to control
[15] = Half life in male Sprague-Dawley rat at 30 mg/kg, po by LC-MS/MS analysis; format: ADME, organism-based; settings: in vivo
[16] = Drug metabolism in cynomolgus monkey liver microsomes assessed as 4-(4-(4-fluorophenyl)-1-methyl-2-(methylsulfonyl)-1H-imidazol-5-yl)pyridin-2-amine formation at 10 to 100 uM; format: ADME, Macaca fascicularis, microsome; method in brief: as §1
[17] = Tmax in mongrel dog at 30 mg/kg, po by LC-MS/MS analysis; format: ADME, organism-based, Canis lupus familiaris; settings: in vivo
Homo sapiens [18] = experiment: Toxicity in human assessed as effect on heart rate at 50 mg, po administered as single dose; format: organism-based; settings: in vivo
Rattus norvegicus [19] = experiment: Antiarthritic activity in Lewis rat assessed as change in paw volume at 50 mg/kg, po qd administered for 10 days; format: functional, organism-based
Method in brief: (§2)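 Collagen-induced arthritis in male Lewis rats (5–6 per group). Groups received vehicle, dexamethasone 1 mg/kg, test item 50 mg/kg once daily, or 25 mg/kg twice daily for 10 days. Body weight, arthritic score and paw volume were monitored, and serum COMP was measured at the end.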

[20] = Toxicity in cynomolgus monkey for 28 days; parameters: species or system Macaca fascicularis; settings: in vivo
Method in brief: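 Cynomolgus monkeys, 32 in total, 3–5 per group. Dosed for 28 days with vehicle or 6, 12 or 20 mg/kg; the high dose was raised to 25 mg/kg/day after 1 week. Two males and two females from the control and high-dose groups were followed through a further 2-week treatment-free period. Deaths and clinical signs recorded.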

[21] = Drug metabolism in human primary hepatocytes assessed as CBS-3846 formation at 10 to 100 uM; format: ADME, cell-based, Hepatocyte
Rattus norvegicus [22] = experiment: Antiarthritic activity in Lewis rat assessed as collagen oligomeric matrix protein level in serum at 25 mg/kg, po bid administered for 10 days (Rbv = 0.17 +/- 0.02 U/l); format: functional; method in brief: as §2
[23] = AUC (0 to infinity) in mongrel dog at 30 mg/kg, po by LC-MS/MS analysis; format: ADME, organism-based, Canis lupus familiaris; parameters: dose 30 mg/kg, time infinity, route oral; settings: in vivo
Method in brief: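 Two mongrel dogs received a single oral dose of 30 mg/kg. Blood was sampled from 0.25 to 24 h and plasma parent concentrations were determined.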

Rattus norvegicus [24] = experiment: Toxicity in rat assessed as effect on respiratory rate by measuring increase in peak expiratory flow 300 mg/kg, po administered as single dose; format: organism-based; settings: in vivo
Lymphocyte = experiment: Clastogenicity in human lymphocytes in presence of S9 fraction by microneucleus test; format: toxicity, cell-based
Method in brief: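 Cytogenetic clastogenicity assay in cultured human lymphocytes, run with and without S9 mix.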

Homo sapiens [25] = experiment: In vivo inhibition of p38 MAPKalpha in human whole blood assessed as decrease in LPS-stimulated TNFalpha level at 10 to 30 mg treated for 36 hrs followed by LPS stimulation; format: functional, organism-based
Method in brief: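 Ex vivo read-out in healthy volunteers after a single oral dose (10, 20 or 30 mg; placebo-controlled, single-blind, randomized). Blood drawn pre-dose and at 1, 2, 4, 9, 24 and 36 h post-dose was stimulated with LPS. TNFα release is expressed relative to the LPS-stimulated pre-dose sample of the same subject.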

Rattus norvegicus [26] = experiment: Toxicity in Sprague-Dawley rat assessed as increase in abdomen size at 150 mg/kg, po administered via gavage for daily 28 days followed by 2 weeks off without dosing; format: organism-based; settings: in vivo
Homo sapiens [27] = experiment: Toxicity in human assessed as effect on blood pressure at 50 mg, po administered as single dose; format: organism-based; settings: in vivo
[28] = molecular target: Mitogen-activated protein kinase 14 (Homo sapiens, UniProt Q16539); experiment: Inhibition of p38MAPK alpha (unknown origin) at 10 uM relative to control
[29] = molecular target: Casein kinase I isoform delta (Homo sapiens) (UniProt P48730); experiment: Inhibition of CK1delta (unknown origin) at 3 uM relative to control
Liver = experiment: Drug level in human liver microsomes treated with CBS-3595 at 10 to 100 uM; format: ADME, microsome; method in brief: as §1
[30] = molecular target: Mitogen-activated protein kinase 1 (Homo sapiens) (UniProt P28482); experiment: Inhibition of MAPK1 (unknown origin) at 10 uM
Chain of Mitogen-activated protein kinase 1 (Homo sapiens) (P28482 whole entry): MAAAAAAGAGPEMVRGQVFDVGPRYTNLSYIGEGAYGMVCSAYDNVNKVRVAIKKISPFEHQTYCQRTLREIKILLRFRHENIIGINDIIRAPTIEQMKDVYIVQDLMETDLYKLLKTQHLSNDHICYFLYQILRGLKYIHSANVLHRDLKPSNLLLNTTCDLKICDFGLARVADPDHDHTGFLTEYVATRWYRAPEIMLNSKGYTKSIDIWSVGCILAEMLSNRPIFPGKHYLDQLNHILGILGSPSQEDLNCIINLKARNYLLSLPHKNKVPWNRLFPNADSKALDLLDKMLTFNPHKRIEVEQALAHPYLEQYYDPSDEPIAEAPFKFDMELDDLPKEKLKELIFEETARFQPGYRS

Chain of Tyrosine-protein kinase Lyn (Homo sapiens) (P07948 2-512 limits assumed): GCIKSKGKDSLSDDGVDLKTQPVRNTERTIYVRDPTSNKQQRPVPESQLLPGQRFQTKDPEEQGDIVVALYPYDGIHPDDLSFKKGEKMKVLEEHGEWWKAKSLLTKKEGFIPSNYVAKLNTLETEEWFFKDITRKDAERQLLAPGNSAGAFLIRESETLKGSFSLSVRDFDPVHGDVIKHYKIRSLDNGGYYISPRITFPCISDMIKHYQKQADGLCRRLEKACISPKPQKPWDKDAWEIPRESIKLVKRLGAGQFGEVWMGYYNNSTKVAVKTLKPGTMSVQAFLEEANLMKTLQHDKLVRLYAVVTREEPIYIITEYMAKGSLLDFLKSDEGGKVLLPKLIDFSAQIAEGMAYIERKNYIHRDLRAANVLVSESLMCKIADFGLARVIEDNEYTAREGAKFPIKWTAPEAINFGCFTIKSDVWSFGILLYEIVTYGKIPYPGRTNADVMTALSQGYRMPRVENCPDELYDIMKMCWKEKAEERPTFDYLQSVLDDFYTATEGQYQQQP
Chain of Casein kinase I isoform delta (Homo sapiens) (P48730 whole entry, looked up, canonical isoform): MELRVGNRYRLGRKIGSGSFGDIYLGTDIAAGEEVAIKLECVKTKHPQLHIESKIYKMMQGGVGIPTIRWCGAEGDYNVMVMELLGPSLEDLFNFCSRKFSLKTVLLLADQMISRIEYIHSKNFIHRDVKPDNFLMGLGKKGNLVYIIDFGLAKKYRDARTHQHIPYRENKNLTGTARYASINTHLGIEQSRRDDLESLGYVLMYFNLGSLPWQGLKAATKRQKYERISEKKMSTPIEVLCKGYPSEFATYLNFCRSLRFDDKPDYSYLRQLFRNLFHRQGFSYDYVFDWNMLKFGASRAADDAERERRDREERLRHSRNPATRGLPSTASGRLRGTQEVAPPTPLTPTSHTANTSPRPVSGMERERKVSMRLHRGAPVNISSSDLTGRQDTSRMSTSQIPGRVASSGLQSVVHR
Chain of Receptor-interacting serine/threonine-protein kinase 2 (Homo sapiens) (O43353 whole entry): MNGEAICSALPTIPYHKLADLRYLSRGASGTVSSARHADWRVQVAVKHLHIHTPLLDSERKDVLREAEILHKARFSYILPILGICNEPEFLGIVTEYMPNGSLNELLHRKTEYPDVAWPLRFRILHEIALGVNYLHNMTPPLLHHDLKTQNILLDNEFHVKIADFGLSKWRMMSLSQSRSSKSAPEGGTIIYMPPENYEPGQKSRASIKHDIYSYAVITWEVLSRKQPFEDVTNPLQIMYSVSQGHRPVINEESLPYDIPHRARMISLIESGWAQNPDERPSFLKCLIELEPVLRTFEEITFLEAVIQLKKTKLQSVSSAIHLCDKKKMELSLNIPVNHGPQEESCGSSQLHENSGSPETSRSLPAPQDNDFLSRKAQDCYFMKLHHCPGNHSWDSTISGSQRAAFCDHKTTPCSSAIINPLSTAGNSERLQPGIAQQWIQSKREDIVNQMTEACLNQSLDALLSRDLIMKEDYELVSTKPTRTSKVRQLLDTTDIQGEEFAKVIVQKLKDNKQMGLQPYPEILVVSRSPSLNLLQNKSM
Chain of Mitogen-activated protein kinase 14 (Q16539 whole entry, canonical isoform): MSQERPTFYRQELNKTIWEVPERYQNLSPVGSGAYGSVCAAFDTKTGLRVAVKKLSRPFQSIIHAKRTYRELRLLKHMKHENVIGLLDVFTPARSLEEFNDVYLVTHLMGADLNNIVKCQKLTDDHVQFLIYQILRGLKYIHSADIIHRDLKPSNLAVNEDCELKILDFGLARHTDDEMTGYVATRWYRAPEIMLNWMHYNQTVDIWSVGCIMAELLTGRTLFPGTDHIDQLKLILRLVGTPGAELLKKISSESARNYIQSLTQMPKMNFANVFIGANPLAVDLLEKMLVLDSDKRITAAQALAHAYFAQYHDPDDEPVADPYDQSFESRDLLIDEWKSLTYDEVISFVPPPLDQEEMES
Chain of Dual specificity mitogen-activated protein kinase kinase 6 (Homo sapiens) (P52564 whole entry): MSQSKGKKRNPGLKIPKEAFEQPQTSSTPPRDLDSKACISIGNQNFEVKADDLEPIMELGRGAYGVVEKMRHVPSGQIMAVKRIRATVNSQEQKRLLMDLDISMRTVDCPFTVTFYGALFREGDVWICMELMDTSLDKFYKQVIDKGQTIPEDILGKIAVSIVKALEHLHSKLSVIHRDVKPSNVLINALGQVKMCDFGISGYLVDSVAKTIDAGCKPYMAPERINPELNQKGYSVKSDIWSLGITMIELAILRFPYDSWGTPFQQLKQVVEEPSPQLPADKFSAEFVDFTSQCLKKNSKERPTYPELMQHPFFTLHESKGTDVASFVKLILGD

## CC(=O)Nc1cc(-c2c(-c3ccc(F)cc3)nc([S+](C)[O-])n2C)ccn1 (centres undefined)
[1]
  inhibition: 33%
[2]
  Drug metabolism: Metabolite_Detected
Rattus norvegicus [3]
  Activity: Toxic
Rattus norvegicus [4]
  Activity: Toxic
Cynomolgus monkey
  Activity: Toxic
[5]
  half-life: 7.8 h
Rattus norvegicus [6]
  Activity: Non-Toxic
[7]
  AUC(0-t): 29.8 µM·h
[8]
  inhibition: 62%
Homo sapiens [9]
  inhibition: 32%
Rattus norvegicus [10]
  Activity: Toxic
Rattus norvegicus [11]
  Activity: Toxic
Rattus norvegicus [12]
  inhibition: Active
Rattus norvegicus [13]
  Activity: Non-Toxic
[14]
  inhibition: 31%
[15]
  half-life: 1.8 h
[16]
  Drug metabolism: Metabolite_Detected
[17]
  Tmax: 2 h
Homo sapiens [18]
  Activity: Non-Toxic
Rattus norvegicus [19]
  Activity: inactive
[20]
  MTD at 672 h: 20 mg/kg
  NOAEL at 672 h: > 25 mg/kg
[21]
  Drug metabolism: Metabolite_Detected
Rattus norvegicus [22]
  Activity: 0.08 U/L
[23]
  AUC(0-inf): 96.8 µM·h
Rattus norvegicus [24]
  Activity: Toxic
Lymphocyte
  Activity: Non-Toxic
Homo sapiens [25]
  inhibition: Active
Rattus norvegicus [26]
  Activity: Toxic
Homo sapiens [27]
  Activity: Non-Toxic

## Cn1c([S+](C)[O-])nc(-c2ccc(F)cc2)c1-c1ccnc(N)c1 (centres undefined)
[28]
  inhibition: inactive
[29]
  inhibition: 88%
Liver
  Drug metabolism: Metabolite_Detected
[30]
  inhibition: inactive
